Data: ChEMBL document CHEMBL4014306, “Pyrazolopyrimidines as Potent Stimulators for Transient Receptor Potential Canonical 3/6/7 Channels” (J Med Chem, 2017)
Calls of active or inactive are those of the source. The calls are words filed in the database; no cut-off is given here.

Legend:
Type in all cases: cell-based
[1] = target: T1, Short transient receptor potential channel 6 (Mus musculus) (UniProt Q61143); experiment: (§1) Agonist activity at mouse TRPC6 expressed in HEK293 cells co-expressing Gq11-PLCbeta fused M5 receptor assessed as increase in intracellular calcium level by Fluo-4-AM dye-based fluorescence assay
T1 sequence (whole entry): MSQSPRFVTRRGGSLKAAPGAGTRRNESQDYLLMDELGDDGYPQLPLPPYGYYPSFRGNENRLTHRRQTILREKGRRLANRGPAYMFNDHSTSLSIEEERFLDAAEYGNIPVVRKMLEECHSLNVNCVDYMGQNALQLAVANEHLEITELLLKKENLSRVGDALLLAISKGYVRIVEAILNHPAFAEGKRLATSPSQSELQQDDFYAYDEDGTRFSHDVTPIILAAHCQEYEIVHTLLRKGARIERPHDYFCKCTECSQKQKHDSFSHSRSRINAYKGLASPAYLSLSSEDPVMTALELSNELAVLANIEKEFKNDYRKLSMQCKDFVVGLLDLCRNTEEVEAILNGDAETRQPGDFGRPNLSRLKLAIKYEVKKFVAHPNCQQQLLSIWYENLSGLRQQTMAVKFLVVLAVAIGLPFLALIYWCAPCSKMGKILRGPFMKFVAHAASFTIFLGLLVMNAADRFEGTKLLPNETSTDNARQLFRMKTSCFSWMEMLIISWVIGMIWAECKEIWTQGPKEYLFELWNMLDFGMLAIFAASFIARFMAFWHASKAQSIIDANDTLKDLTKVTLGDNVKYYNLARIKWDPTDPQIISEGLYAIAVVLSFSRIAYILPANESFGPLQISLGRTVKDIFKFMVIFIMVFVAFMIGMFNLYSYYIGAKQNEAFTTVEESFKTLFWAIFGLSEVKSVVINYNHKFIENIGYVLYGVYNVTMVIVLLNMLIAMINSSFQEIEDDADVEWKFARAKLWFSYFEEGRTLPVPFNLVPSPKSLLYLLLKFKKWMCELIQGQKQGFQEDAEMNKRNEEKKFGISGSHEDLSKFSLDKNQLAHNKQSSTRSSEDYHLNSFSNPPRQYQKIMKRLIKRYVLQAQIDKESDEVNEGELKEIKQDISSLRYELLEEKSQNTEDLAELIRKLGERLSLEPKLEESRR
Procedure, shortened: (§2)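 Stable HEK293 line coexpressing mouse TRPC6 and M5 receptor, held under G418 and hygromycin B. Cells are loaded with Fluo4-AM or Fluo8-AM in 2 mM Ca2+ extracellular solution at pH 7.4 with 2 mM probenecid, and read at 32 °C as ΔF/F0.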

[2] = target: T2, Short transient receptor potential channel 6 (Mus musculus, UniProt Q61143); experiment: as §1; procedure, shortened: as §2
T2 sequence (Q61143 whole entry): T1 sequence (whole entry)

[3] = target: T3, Short transient receptor potential channel 3 (Rattus norvegicus) (UniProt Q9JMI9); experiment: Agonist activity at TRPC3 in rat primary glomerular mesangial cells assessed as increase in intracellular calcium level at 1 uM in presence of TRPC inhibitor […] by Fluo4-AM dye-based fluorescence assay
T3 sequence (whole entry): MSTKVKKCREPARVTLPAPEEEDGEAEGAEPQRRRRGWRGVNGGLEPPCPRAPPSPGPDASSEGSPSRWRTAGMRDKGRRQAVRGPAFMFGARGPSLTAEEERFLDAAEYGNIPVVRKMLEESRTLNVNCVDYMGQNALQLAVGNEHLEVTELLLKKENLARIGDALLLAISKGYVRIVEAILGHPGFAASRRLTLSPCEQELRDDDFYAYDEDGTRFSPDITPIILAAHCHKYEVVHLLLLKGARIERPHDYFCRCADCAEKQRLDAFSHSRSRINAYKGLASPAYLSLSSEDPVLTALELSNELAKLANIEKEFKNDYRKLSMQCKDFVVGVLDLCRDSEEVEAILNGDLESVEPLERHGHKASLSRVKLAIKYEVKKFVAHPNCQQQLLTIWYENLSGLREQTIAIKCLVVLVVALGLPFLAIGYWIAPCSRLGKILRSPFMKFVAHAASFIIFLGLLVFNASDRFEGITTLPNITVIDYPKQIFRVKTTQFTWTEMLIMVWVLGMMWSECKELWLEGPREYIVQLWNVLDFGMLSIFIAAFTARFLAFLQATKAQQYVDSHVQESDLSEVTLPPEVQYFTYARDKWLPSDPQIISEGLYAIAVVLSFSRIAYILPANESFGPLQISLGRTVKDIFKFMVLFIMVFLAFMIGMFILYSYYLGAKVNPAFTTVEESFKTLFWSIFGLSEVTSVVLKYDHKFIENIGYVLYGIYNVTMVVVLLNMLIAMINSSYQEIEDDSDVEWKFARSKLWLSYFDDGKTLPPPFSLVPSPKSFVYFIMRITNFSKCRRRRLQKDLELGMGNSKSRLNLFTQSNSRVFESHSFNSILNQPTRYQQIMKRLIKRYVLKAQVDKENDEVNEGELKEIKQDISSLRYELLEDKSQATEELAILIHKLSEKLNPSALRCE
Procedure, shortened: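 Rat glomerular mesangial cells, isolated by graded sieving from male Sprague–Dawley rats, collagenase-digested, cultured in RPMI 1640 with 17% FBS. Grown overnight on coverslips, then loaded with 10 μM Fluo4-AM and 0.02% pluronic F-127 for 1 h at 37 °C in 1 mM Ca2+ saline, pH 7.4. Compound at 1 μM. Confocal imaging, ex 488/em 515 nm, read as F/F0. For the 2-APB condition, 30 μM 2-APB for 2 min beforehand and kept during compound application.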

| Activity [3] | SMILES | Activity [1] | EC50 [2] |
| --- | --- | --- | --- |
| – | CCOC(=O)N1CCC(c2cc(O)n3nc(C)c(-c4ccc(F)cc4)c3n2)CC1 | Dose-dependent effect | 7.2 µM |
| inactive | Cc1nn2c(O)cc(C3CCN(C(=O)OCc4ccccc4)CC3)nc2c1-c1ccc(F)cc1 | – | – |
